Source: ChEMBL document CHEMBL1128574, “Glycosylated peptide hormones: pharmacological properties and conformational studies of analogues of [1-desamino,8-D-arginine]vasopressin” (J Med Chem, 1995)
Bridge positions count the residues as written; N and C are the ends. Square brackets hold non-standard residues; d marks the D form. Peptide text beside a SMILES is read from it. * marks the point of attachment. X2 = CC(=O)OC[C@@H]1O[C@@H](*)[C@@H](OC(C)=O)[C@@H](OC(C)=O)[C@H]1OC(C)=O; X1 = OC[C@@H]1O[C@@H](*)[C@@H](O)[C@@H](O)[C@H]1O; Mpa = O=C(O)CCS

Assays:
[1] = Bioavailability in rat administered i.d.; format: ADME, organism-based; conditions: in vivo
In short: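 Computed as (AUCii/doseii)/(AUCiv/doseiv). Anaesthetized male Sprague-Dawley rats received 100 μg intraintestinally into a cannulated jejunal segment or 1.0 μg iv via jugular vein, both in 0.9% NaCl. Plasma levels by RIA; AUC by trapezoidal rule.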

[2] = tested on: Rattus norvegicus; assay: Area under the curve administered intraintestinal in rats.; format: ADME, organism-based; conditions: in vivo, other
In short: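 Anaesthetized (Inactin) male Sprague-Dawley rats, 250–300 g, kept at 37 °C. 100 μg peptide in 1 mL 0.9% NaCl given into a cannulated, rinsed 15 cm small-intestine segment starting 10 cm distal to pylorus, after 30 min recovery. Carotid blood sampled, EDTA plasma assayed by RIA (antibody ADA 6). AUC by trapezoidal rule; mean ± SEM of n rats.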

[3] = tested on: Rattus norvegicus; assay: Area under the curve administered intravenously in rats.; format: ADME, organism-based; conditions: in vivo, iv
In short: (§1)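 Anaesthetized (Inactin) male Sprague-Dawley rats, 250–300 g. 1.0 μg peptide in 0.2 mL sterile 0.9% NaCl injected into a catheterized jugular vein. Carotid blood samples (0.2 mL) taken as EDTA plasma and quantified by RIA (ADA 6 antibody, [125I]Tyr2-DDAVP tracer). Half-life and trapezoidal AUC given as mean ± SEM of n rats.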

[4] = Cmax value administered intraintestinal in rats.; format: ADME, organism-based; conditions: rat, in vivo
In short: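 Anaesthetized (Inactin) male Sprague-Dawley rats, 250–300 g, 37 °C. 100 μg peptide in 1 mL 0.9% NaCl given into a cannulated 15 cm intestinal segment. Plasma peptide measured by RIA at set time points; the maximal plasma concentration is reported as mean ± SEM of n rats.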

[5] = Degradation in vitro by alpha-chymotrypsin.; format: ADME
In short: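 Peptide (1 mM final) incubated with α-chymotrypsin (1 mg/mL final) at 37 °C in 25 mM Tris, 65 mM NaCl, 2.5 mM CaCl2, pH 7.8. Reaction stopped with ice-cold TCA and centrifuged. Remaining peptide measured over time by RP-HPLC against an enzyme-free reference, giving the half-life.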

[6] = Degradation in vitro by rat intestinal juice.; format: ADME, organism-based
In short: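 Rat intestinal juice was a 0.9% NaCl rinse of a 10 cm small-intestine segment, centrifuged at 10000g and stored at −20 °C. Incubation matched the chymotrypsin assay (1 mM peptide, 37 °C, pH 7.8) except for 165 mM Tris. Juice amount was set to degrade DDAVP at 2%/min. Time course by RP-HPLC.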

[7] = Half life administered intravenously in rats.; format: ADME, organism-based; conditions: rat, in vivo, iv; in short: as §1
[8] = Relative transport rate as the ratio of transport rate to that of PEG 1000.; format: ADME
In short: (§2)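 Rat small-intestine pieces, about 35 cm distal to pylorus and free of Peyer's patches, mounted in a modified Ussing chamber (1.47 cm2) at 37 °C in oxygenated Krebs-Ringer, pH 7.4. Peptide, [3H]PEG 1000 and [14C]PEG 4000 added apically. Basolateral samples taken every 15 min and assayed by RIA or scintillation counting. Papp = (dQ/dt)/(A·C0), expressed relative to each PEG.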

[9] = Relative transport rate as the ratio of transport rate to that of PEG 4000.; format: ADME; in short: as §2
[10] = target: T1, Vasopressin receptor (Rattus norvegicus) (UniProt P48974+P30560+Q00788)
[11] = target: T1, Vasopressin receptor (Rattus norvegicus); assay: Percent inhibition of vasopressin receptor agonistic activity in vivo in rats; format: functional, organism-based; conditions: concentration not given here
In short: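 Overnight-hydrated male Sprague-Dawley rats. Peptide injected 1 min before a fixed vasopressin dose, set per rat to give similar antidiuretic responses. Inhibition was read at a 330-fold molar excess over vasopressin as percent inhibition of the antidiuretic effect. Mean of two experiments.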

[12] = target: T1, Vasopressin receptor (Rattus norvegicus); assay: Compound was tested in vitro for its ability to displace radioligand [3H]vasopressin from the vasopressin receptor in rat renal medullary membrane in absence of V1-antagonist; format: functional, cell membranes; conditions: Renal medulla
In short: (§3)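 Rat renal medullary membranes (250 μg protein) incubated for 120 min at room temperature with 1 nM [3H]vasopressin and increasing peptide concentrations, with or without 10 nM of the V1 antagonist [Phenylac1,D-Tyr(Me)2,Arg6,8,Lys-NH2 9]vasopressin. Membranes were pelleted and washed, and bound label was counted by liquid scintillation.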

[13] = target: T1, Vasopressin receptor (Rattus norvegicus); assay: Compound was tested in vitro for its ability to displace radioligand [3H]vasopressin from the vasopressin receptor in rat renal medullary membrane in presence of V1-antagonist; format: functional, cell membranes; conditions: Renal medulla; in short: as §3

Compound	bioavailability [1] [%]	AUC [2] [ng·min/mL]	AUC [3] [ng·min/mL]	Cmax [4] [ng/mL]	half-life [5] [min]	half-life [6] [min]	half-life [7] [min]	Ratio [8]	Ratio [9]	Antidiuretic activity [10]	inhibition [11] [%]	Displacement [12] [%]	Displacement [13] [%]
NC(=O)CNC(=O)[C@H](CCCN=C(N)N)NC(=O)[C@@H]1CCCN1C(=O)[C@@H]1CSSCCC(=O)N[C@@H](Cc2ccc(O)cc2)C(=O)N[C@@H](Cc2ccccc2)C(=O)N[C@@H](CO[C@@H]2O[C@@H](CO)[C@H](O)[C@H](O)[C@@H]2O)C(=O)N[C@@H](CC(N)=O)C(=O)N1 ([Mpa]YFS(X1)NCPRG-NH2; disulfide 1-6)	1.6	345	211	2.5	37	320	20	0.96	2.56	0.06 IU µM-1	4	55	55
CC(=O)OC[C@@H]1O[C@@H](OC[C@@H]2NC(=O)[C@H](Cc3ccccc3)NC(=O)[C@H](Cc3ccc(O)cc3)NC(=O)CCSSC[C@@H](C(=O)N3CCC[C@H]3C(=O)N[C@@H](CCCN=C(N)N)C(=O)NCC(N)=O)NC(=O)[C@H](CC(N)=O)NC2=O)[C@@H](OC(C)=O)[C@@H](OC(C)=O)[C@H]1OC(C)=O ([Mpa]YFS(X2)NCPRG-NH2; disulfide 1-6)	2.1	620	298	3.6	180	230	35	1.09	2.83	0.31 IU µM-1	3	45	45
NC(=O)CC[C@@H]1NC(=O)[C@H](Cc2ccccc2)NC(=O)[C@H](Cc2ccc(O)cc2)NC(=O)CCSSC[C@@H](C(=O)N2CCC[C@H]2C(=O)N[C@H](CCCN=C(N)N)C(=O)NCC(N)=O)NC(=O)[C@H](CC(N)=O)NC1=O [DESMOPRESSIN]	0.1	52	459	0.8	13	20	39	0.57	1.57	–	–	–	–

Results, then the molecule that gave them:

bioavailability [1] [%]	AUC [2] [ng·min/mL]	AUC [3] [ng·min/mL]	Cmax [4] [ng/mL]	half-life [5] [min]	half-life [6] [min]	half-life [7] [min]	Ratio [8]	Ratio [9]	Antidiuretic activity [10]	inhibition [11] [%]	Displacement [12] [%]	Displacement [13] [%]	Compound
0.5	141	278	1.4	37	280	32	0.62	1.66	–	–	–	–	NC(=O)CNC(=O)[C@@H](CCCN=C(N)N)NC(=O)[C@@H]1CCCN1C(=O)[C@@H]1CSSCCC(=O)N[C@H](Cc2ccc(O)cc2)C(=O)N[C@@H](Cc2ccccc2)C(=O)N[C@@H](CO)C(=O)N[C@@H](CC(N)=O)C(=O)N1
–	–	–	–	–	–	–	–	–	810 IU µM-1	–	–	–	NC(=O)CNC(=O)[C@H](CCCN=C(N)N)NC(=O)[C@@H]1CCCN1C(=O)[C@@H]1CSSCCC(=O)N[C@H](Cc2ccc(O)cc2)C(=O)N[C@@H](Cc2ccccc2)C(=O)N[C@@H](CO)C(=O)N[C@@H](CC(N)=O)C(=O)N1
